# FLuc act counter: firefly luciferase counter-screen for stimulation assays | activation factor at 10 µM | 200,000 tested, under 10 active | ATPlite luciferase biochemical, luminescence, 10 min; 0 = ATP-free wells, 1 = DMSO control;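 active = luciferase activation factor, scaled between plate controls, of at least 2 with compound at 10 µM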
#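 test system = cell-free luciferase reagent | medium = PBS as buffer for the ATP substrate | dosing = test compounds dosed from 2 mM stocks in 100% DMSO | incubation = 10 min at ambient temperature | detection = luminescence measurement of luciferase light output | benchmarks = low control with PBS replacing ATP, high control enzyme plus ATP without compound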
# PMI act hi M6P: activators of human phosphomannose isomerase at near-saturating mannose 6-phosphate. P34949. coupled PMI enzyme assay, resazurin fluorescence, 20 min; hits give high values; 1 = untreated enzyme, 0 = substrate-free blank. activation factor at 20 µM. 190,000 compounds, 0.34% hits;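 active = activation factor of 2 or more at 20 µM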
# Target sequence (P34949 whole entry, looked up): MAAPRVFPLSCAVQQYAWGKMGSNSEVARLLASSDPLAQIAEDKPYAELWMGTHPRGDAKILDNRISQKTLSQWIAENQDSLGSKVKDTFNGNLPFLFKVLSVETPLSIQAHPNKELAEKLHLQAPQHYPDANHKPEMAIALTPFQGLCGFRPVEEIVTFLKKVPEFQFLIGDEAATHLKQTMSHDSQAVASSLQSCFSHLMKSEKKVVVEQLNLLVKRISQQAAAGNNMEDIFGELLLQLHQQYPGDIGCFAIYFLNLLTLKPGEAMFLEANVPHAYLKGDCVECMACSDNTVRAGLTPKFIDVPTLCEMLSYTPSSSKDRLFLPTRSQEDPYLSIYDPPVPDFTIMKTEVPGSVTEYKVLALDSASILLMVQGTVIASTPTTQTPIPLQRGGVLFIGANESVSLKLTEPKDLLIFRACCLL
#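 test system = human PMI in coupled enzyme assay | medium = HEPES-buffered pH 7.4 with magnesium and detergent | also added = 1.0 mM mannose-6-phosphate substrate with 0.22 mM NADP+ | compound = 20 µM single dose | times = 20 min incubation at room temperature | measured by = resorufin fluorescence (Ex 544/Em 590 nm) from resazurin via diaphorase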
# PMI activator: phosphomannose isomerase (human) activation; P34949; purified human PMI, coupled resazurin fluorescence, 20 min; hits give high values; 1 = vehicle control, 0 substrate-free wells; activation factor at 20 µM; 190,000 compounds, 0.005% hits; AID 1214;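 active = activation factor of 2 or more at 20 µM, relative to plate controls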
# FLuc inhib CS: counter-screen for luciferase assay inhibitors: firefly luciferase inhibition | ATPLite firefly luciferase biochemical luminescence, 10 min | 200,000 compounds, 1.5% hits | inhibition, % at 10 µM | P08659;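 active = inhibition above about 50% when tested at 10 µM, limit read from the data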
# Diaph inh CS: counter-screen for diaphorase-based assays: diaphorase inhibitors and chemical oxidizers; AID 1217; diaphorase resazurin-to-resorufin fluorescence, NADH, 16 min; bacterial (C. kluyveri) enzyme, not human; 190,000 compounds, 0.69% hits; inhibition, % at 20 µM;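 active = primary screen inhibition at 20 µM above a set limit, cut at about 50% in these data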;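 note: plate controls were DMSO with full reaction for no effect and wells lacking NADH for full effect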
#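 controls = No-NADH positive control and DMSO neutral control | system = Clostridium kluyveri diaphorase enzyme | timing = reaction incubation of 16 min at room temperature | signal = resorufin fluorescence 544/590 nm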
# Diaph act CS: diaphorase activation or chemical reduction counter-screen | AID 1229 | 190,000 compounds, 0.005% hits | Diaphorase/resazurin coupled assay, resorufin fluorescence, 16 min; hits give high values; 1 = vehicle wells, 0 = NADH-free wells | activation factor at 20 µM;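 active = diaphorase activity raised at least twofold by the compound at 20 µM; inactive = activation factor below 2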
#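 test system = bacterial diaphorase enzyme (C. kluyveri) | quantity = enzyme 0.07 U/mL final | reagent = NADH substrate 0.114 mM plus resazurin dye 0.1 mM, final | incubation = 16 min enzyme reaction, ambient temperature | buffer or medium = HEPES pH 7.4 buffer with MgCl2 and Tween 20 | signal = fluorescence of resorufin, 544 nm excitation, 590 nm emission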
# Starred values were filed as active, the others as inactive. Rows were chosen to be rich in hits. Some 2.5% of all compounds tested hit in one or more screens of this group.
SMILES,FLuc act counter,PMI act hi M6P,PMI activator,FLuc inhib CS,Diaph inh CS,Diaph act CS
Cc1c(NC(=O)COC(=O)c2ccc(Br)o2)c(=O)n(-c2ccccc2)n1C,1.1,1.1,1,-7.2,2.5,1
COc1cc(/C=N/Nc2ccccc2)ccc1OC(=O)c1cccs1,1,2.2*,1.5,-1.7,5.5,0.9
O=c1c2c3c(sc2n2cnnc2n1Cc1ccccc1)CN(Cc1ccccc1)CC3,1.1,2*,1.5,-8.0,7.0,0.9
CCc1nnc(NC(=O)C(C)N2C(=O)C3C4C=CC(C4)C3C2=O)s1 (configuration not stated),1,1,1,-3.0,5.2,0.9
Cc1[nH]c2ccccc2c1C(=O)COC(=O)c1c(-c2c(F)cccc2Cl)noc1C,1.1,0.9,0.8,-6.2,19.1,0.8
Cn1cccc1C(=O)NC(=O)COC(=O)C12CC3CC(CC(O)(C3)C1)C2,0.4,1,1,57.3*,14.7,0.9
Nc1ccc(C(=O)Nc2nccs2)cc1,0.7,0.9,1,33.9,4.6,1
Cc1cc(=O)oc2c(C(=O)/C=C\c3cccs3)c(O)ccc12,1,1,0.9,3.8,3.0,1

# Compound activity: PubChem, Sanford-Burnham Center for Chemical Genomics
